Results taken from ChEMBL document CHEMBL2434872, “Modulation of A2B adenosine receptor by 1-Benzyl-3-ketoindole derivatives” (Eur J Med Chem, 2013).
The source made the active and inactive calls. The rule behind the calls is not given here.

Legend:
[1] = test system: CHO; assay: Effect on cAMP production in adenosine receptor-deficient wild type CHO cells; assay type: functional, cell-based; details: Cricetulus griseus
[2] = target: T1, Adenosine receptor A3 (Homo sapiens, UniProt P0DMS8); assay: Displacement of [125I]AB-MECA from human adenosine A3 receptor expressed in CHO cell membrane after 90 mins; assay type: cell membranes
T1 sequence (P0DMS8 whole entry): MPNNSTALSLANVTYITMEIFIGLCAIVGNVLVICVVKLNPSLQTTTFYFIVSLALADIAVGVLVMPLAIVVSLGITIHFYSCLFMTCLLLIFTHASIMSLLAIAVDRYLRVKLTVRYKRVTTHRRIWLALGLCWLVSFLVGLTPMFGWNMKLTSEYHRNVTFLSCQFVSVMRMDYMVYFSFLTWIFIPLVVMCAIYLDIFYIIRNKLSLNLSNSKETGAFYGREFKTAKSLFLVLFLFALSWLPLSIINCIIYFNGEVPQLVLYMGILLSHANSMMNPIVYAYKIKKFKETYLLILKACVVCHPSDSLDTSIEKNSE

[3] = target: T2, Adenosine receptor A1 (Homo sapiens, UniProt P30542); assay: Displacement of [3H]DPCPX from human adenosine A1 receptor expressed in CHO cell membrane after 180 mins; assay type: cell membranes
T2 sequence (P30542 whole entry): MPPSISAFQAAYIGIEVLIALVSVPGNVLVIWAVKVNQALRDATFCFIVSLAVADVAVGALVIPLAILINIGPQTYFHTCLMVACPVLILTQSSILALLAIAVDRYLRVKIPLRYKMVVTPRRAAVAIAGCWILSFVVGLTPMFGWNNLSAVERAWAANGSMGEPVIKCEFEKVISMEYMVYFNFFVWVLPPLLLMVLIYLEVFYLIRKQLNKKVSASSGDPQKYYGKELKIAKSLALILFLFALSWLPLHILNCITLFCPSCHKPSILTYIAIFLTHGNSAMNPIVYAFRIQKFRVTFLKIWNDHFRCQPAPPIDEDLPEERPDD

[4] = target: Adenosine receptor A2a (Homo sapiens, UniProt P29274); assay: Displacement of [3H]NECA from human adenosine A2A receptor expressed in CHO cell membrane after 90 mins; assay type: cell membranes
Chain of Adenosine receptor A2a (P29274 whole entry): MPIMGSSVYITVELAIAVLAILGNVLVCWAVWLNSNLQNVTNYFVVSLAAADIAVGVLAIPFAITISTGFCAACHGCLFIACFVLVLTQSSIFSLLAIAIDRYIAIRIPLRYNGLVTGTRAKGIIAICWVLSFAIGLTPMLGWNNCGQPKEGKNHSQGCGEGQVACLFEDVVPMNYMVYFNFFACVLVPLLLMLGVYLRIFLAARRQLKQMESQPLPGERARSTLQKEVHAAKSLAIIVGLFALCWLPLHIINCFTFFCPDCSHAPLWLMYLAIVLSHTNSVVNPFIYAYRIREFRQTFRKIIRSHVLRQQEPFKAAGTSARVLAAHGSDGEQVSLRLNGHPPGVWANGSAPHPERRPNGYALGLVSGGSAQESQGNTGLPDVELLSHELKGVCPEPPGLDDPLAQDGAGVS

[5] = target: T2, Adenosine receptor A1; assay: (§1) Antagonist activity at human recombinant adenosine A1 receptor expressed in CHO cells assessed as inhibition of NECA-mediated reduction of intracellular [3H]-cAMP accumulation incubated for 15 mins prior to NECA induction measured after 30 mins by liquid scintillation spectrometric analysis in presence of forskolin; assay type: functional, cell-based
In short: (§2)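 CHO cells stably expressing human A1 receptor were plated for 24 h, then preincubated 15 min at 37 °C in DMEM with ADA (1 U/mL) and Ro20-1724 (20 µM). Compound (1 nM–10 µM) was added for 15 min, then 10 nM NECA with 1 µM forskolin for 15 min. Lysis was in 0.4 N HCl. cAMP was measured by [3H]cAMP competition with bovine adrenal binding protein, as % of forskolin level. IC50 from ≥3 experiments, duplicates.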

[6] = target: T3, Adenosine receptor A1 (Homo sapiens) (UniProt P30542); assay: as §1; assay type: functional, cell-based; in short: as §2
T3 sequence (whole entry): T2 sequence (P30542 whole entry)

Row | Structure (SMILES) | Activity [1] | Ki [2] [nM] | Ki [3] [nM] | Ki [4] [nM] | IC50 [5] [nM] | inhibition [6]
1 | O=C(Nc1ccccc1)c1cn(Cc2ccccc2)c2ccccc12 | inactive | > 1000 | > 10000 | > 10000 | – | –
2 | O=C(NCc1ccccc1)c1cn(Cc2ccccc2)c2ccccc12 | inactive | > 1000 | > 10000 | > 10000 | – | –
3 | O=C(Nc1ccccc1)C(=O)c1cn(Cc2ccccc2)c2ccccc12 | inactive | > 1000 | > 10000 | > 10000 | – | –
4 | O=C(C(=O)c1cn(Cc2ccccc2)c2ccccc12)c1cccs1 | inactive | > 1000 | > 10000 | > 10000 | – | –
5 | O=C(C(=O)c1cn(Cc2ccccc2)c2ccccc12)c1ccco1 | inactive | > 1000 | 343 | > 10000 | 291 | Dose-dependent effect
6 | O=C(NCc1ccccc1)C(=O)c1cn(Cc2ccccc2)c2ccccc12 | inactive | – | – | – | – | –
7 | O=C(C(=O)c1cn(Cc2ccccc2)c2ccccc12)c1ccccc1 | inactive | > 1000 | 162 | > 10000 | 404 | Dose-dependent effect
